Measurements as given in ChEMBL document CHEMBL1123757, “Selective thromboxane synthetase inhibitors and antihypertensive agents. New derivatives of 4-hydrazino-5H-pyridazino[4,5-b]indole, 4-hydrazinopyridazino[4,5-a]indole, and related compounds” (J Med Chem, 1987).

Legend:
Rattus norvegicus [1] = experiment: Antihypertensive activity in spontaneously hypertensive rats (SHR) measured by percentage fall in arterial pressure (AP) at 25 mg/kg administered perorally at 3 h; assay type: functional, Artery; settings: route oral
Summary of the method: (§1)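 Oral dosing at 2.5 mL/kg to unanesthetized male and female Okamoto-strain SHR (8 weeks old, 300–350 g, systolic pressure ≥190 mmHg, heart rate 400–650 beats/min), five per dose. Vehicle was normal saline or saline with 0.2% (carboxymethyl)cellulose and 1.0% Tween 80. AP measured on the tail by mechanical transduction at set times; expressed as percentage fall from control.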

Rattus norvegicus [2] = experiment: Antihypertensive activity in spontaneously hypertensive rats (SHR) measured by percentage fall in arterial pressure (AP) at 5 mg/kg administered intraperitoneally at 1 h; assay type: functional, Artery; settings: route intraperitoneal
Summary of the method: (§2)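 Unanesthetized Okamoto-strain SHR, male and female, 8 weeks old, 300–350 g, systolic pressure ≥190 mmHg, heart rate 400–650 beats/min; five animals per dose. Given ip at 2.5 mL/kg, dissolved or suspended in normal saline or saline with 0.2% (carboxymethyl)cellulose and 1.0% Tween 80. Tail AP and CR recorded by mechanical transduction at set times; reported as percentage fall from control.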

Rattus norvegicus [3] = experiment: Antihypertensive activity in spontaneously hypertensive rats (SHR) measured by percentage fall in arterial pressure (AP) at 5 mg/kg administered intraperitoneally at 24 h; assay type: functional, Artery; settings: route intraperitoneal; summary of the method: as §2
Rattus norvegicus [4] = experiment: Antihypertensive activity in spontaneously hypertensive rats (SHR) measured by percentage fall in arterial pressure (AP) at 5 mg/kg administered intraperitoneally at 5 h; assay type: functional, Artery; settings: route intraperitoneal; summary of the method: as §2
Rattus norvegicus [5] = experiment: Antihypertensive activity in spontaneously hypertensive rats (SHR) measured by percentage fall in arterial pressure (AP) at 5 mg/kg administered perorally at 1 h; assay type: functional, Artery; settings: route oral; summary of the method: as §1
Rattus norvegicus [6] = experiment: Antihypertensive activity in spontaneously hypertensive rats (SHR) measured by percentage fall in arterial pressure (AP) at 5 mg/kg administered perorally at 3 h; assay type: functional, Artery; settings: route oral; summary of the method: as §1
Rattus norvegicus [7] = experiment: Antihypertensive activity in spontaneously hypertensive rats (SHR) measured by percentage fall in arterial pressure (AP) at 25 mg/kg administered intraperitoneally at 5 h; assay type: functional, Artery; settings: route intraperitoneal; summary of the method: as §2
Rattus norvegicus [8] = experiment: Antihypertensive activity in spontaneously hypertensive rats (SHR) measured by percentage fall in arterial pressure (AP) at 25 mg/kg administered perorally at 1 h; assay type: functional, Artery; settings: route oral; summary of the method: as §1
Rattus norvegicus [9] = experiment: Antihypertensive activity in spontaneously hypertensive rats (SHR) measured by percentage fall in cardiac rhythm (CR) at 1 mg/kg administered intraperitoneally at 24 h; assay type: functional, Heart; settings: route intraperitoneal; summary of the method: as §2
Rattus norvegicus [10] = experiment: Antihypertensive activity in spontaneously hypertensive rats (SHR) measured by percentage fall in cardiac rhythm (CR) at 1 mg/kg administered intraperitoneally at 3 h; assay type: functional, Heart; settings: route intraperitoneal; summary of the method: as §2
Rattus norvegicus [11] = experiment: Antihypertensive activity in spontaneously hypertensive rats (SHR) measured by percentage fall in cardiac rhythm (CR) at 1 mg/kg administered intraperitoneally at 5 h; assay type: functional, Heart; settings: route intraperitoneal; summary of the method: as §2
Rattus norvegicus [12] = experiment: Antihypertensive activity in spontaneously hypertensive rats (SHR) measured by percentage fall in cardiac rhythm (CR) at 5 mg/kg administered perorally at 1 h; assay type: functional, Heart; settings: route oral
Summary of the method: (§3)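 Conscious SHR (Okamoto strain), 8 weeks old, male and female, 300–350 g, systolic BP ≥190 mmHg, CR 400–650 beats/min. Given ip or po at 2.5 mL/kg in normal saline or saline with 0.2% (carboxymethyl)cellulose and 1.0% Tween 80. Tail AP and CR recorded by mechanical transduction at 1, 3, 5 and 24 h, five animals per dose. Effect expressed as % fall versus control.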

Rattus norvegicus [13] = experiment: Antihypertensive activity in spontaneously hypertensive rats (SHR) measured by percentage fall in arterial pressure (AP) at 1 mg/kg administered intraperitoneally at 1 h; assay type: functional, Artery; settings: route intraperitoneal; summary of the method: as §2
Rattus norvegicus [14] = experiment: Antihypertensive activity in spontaneously hypertensive rats (SHR) measured by percentage fall in cardiac rhythm (CR) at 5 mg/kg administered intraperitoneally at 5 h; assay type: functional, Heart; settings: route intraperitoneal; summary of the method: as §3
Homo sapiens [15] = species on record: Homo sapiens; experiment: In vitro inhibition of platelet aggregation induced by ADP-II (PRP incubated for 5 minutes at 37 degree C) at 10e-5 M; assay type: functional
Summary of the method: (§4)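 Human venous blood anticoagulated with 3.8% sodium citrate (1:9). PRP from centrifugation at 800 rpm for 10 min at room temperature. Count adjusted with PPP to […]. Compound in saline with 10% ethylene glycol is added to PRP and incubated at 37 °C before the agonist. Agonists: ADP 2×10^-5 M, AA 0.6 mM, PGH2 2.8 μM, adrenaline 0.6 μM. Born absorbance aggregometry; n = 5.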

Homo sapiens [16] = species on record: Homo sapiens; experiment: In vitro inhibition of platelet aggregation induced by ADP-II (PRP incubated for 60 minutes at 37 degree C) at 10e-5 M; assay type: functional; settings: 1 h; summary of the method: as §4
Rattus norvegicus [17] = experiment: Percent fall in systolic blood pressure, directly measured on carotid (iv on the jugular vein) of spontaneously hypertensive rats at 1 mg/kg after 10 minutes; assay type: functional, Artery
Summary of the method: (§5)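 Anesthetized (sodium pentobarbital, 70 mg/kg) male and female Okamoto SHR, 8 weeks old, 300–350 g. Given iv into the jugular vein in normal saline. Arterial pressure and cardiac rhythm are recorded directly from the carotid by polygraph at set times after dosing. Each is expressed as percent change from the pre-dose control value.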

Rattus norvegicus [18] = experiment: Percent fall in systolic blood pressure, directly measured on carotid (iv on the jugular vein) of spontaneously hypertensive rats at 1 mg/kg after 15 minutes; assay type: functional, Artery; summary of the method: as §5
Rattus norvegicus [19] = experiment: Percent fall in systolic blood pressure, directly measured on carotid (iv on the jugular vein) of spontaneously hypertensive rats at 1 mg/kg after 30 minutes; assay type: functional, Artery; summary of the method: as §5
Rattus norvegicus [20] = experiment: Percent fall in systolic blood pressure, directly measured on carotid (iv on the jugular vein) of spontaneously hypertensive rats at 1 mg/kg after 5 minutes; assay type: functional, Artery; summary of the method: as §5
Rattus norvegicus [21] = experiment: Percent fall in systolic blood pressure, directly measured on carotid (iv on the jugular vein) of spontaneously hypertensive rats at 1 mg/kg after 60 minutes; assay type: functional, Artery; summary of the method: as §5
Rattus norvegicus [22] = experiment: Percent fall in systolic blood pressure, directly measured on carotid (iv on the jugular vein) of spontaneously hypertensive rats at 1 mg/kg after 75 minutes; assay type: functional, Artery; summary of the method: as §5
Rattus norvegicus [23] = experiment: Percent fall in systolic blood pressure, directly measured on carotid (iv on the jugular vein) of spontaneously hypertensive rats at 1 mg/kg after 90 minutes; assay type: functional, Artery; summary of the method: as §5
Rattus norvegicus [24] = experiment: Antihypertensive activity in spontaneously hypertensive rats (SHR) measured by percentage fall in cardiac rhythm (CR) at 1 mg/kg administered intraperitoneally at 1 h; assay type: functional, Heart; settings: route intraperitoneal; summary of the method: as §2
Rattus norvegicus [25] = experiment: Antihypertensive activity in spontaneously hypertensive rats (SHR) measured by percentage fall in cardiac rhythm (CR) at 25 mg/kg administered intraperitoneally at 24 h; assay type: functional, Heart; settings: route intraperitoneal; summary of the method: as §2
Rattus norvegicus [26] = experiment: Antihypertensive activity in spontaneously hypertensive rats (SHR) measured by percentage fall in cardiac rhythm (CR) at 25 mg/kg administered intraperitoneally at 3 h; assay type: functional, Heart; settings: route intraperitoneal; summary of the method: as §2
Rattus norvegicus [27] = experiment: Antihypertensive activity in spontaneously hypertensive rats (SHR) measured by percentage fall in cardiac rhythm (CR) at 25 mg/kg administered intraperitoneally at 5 h; assay type: functional, Heart; settings: route intraperitoneal; summary of the method: as §3
Rattus norvegicus [28] = experiment: Antihypertensive activity in spontaneously hypertensive rats (SHR) measured by percentage fall in cardiac rhythm (CR) at 25 mg/kg administered perorally at 1 h; assay type: functional, Heart; settings: route oral; summary of the method: as §3
Rattus norvegicus [29] = experiment: Antihypertensive activity in spontaneously hypertensive rats (SHR) measured by percentage fall in arterial pressure (AP) at 1 mg/kg administered intraperitoneally at 3 h; assay type: functional, Artery; settings: route intraperitoneal; summary of the method: as §2
Rattus norvegicus [30] = experiment: Antihypertensive activity in spontaneously hypertensive rats (SHR) measured by percentage fall in arterial pressure (AP) at 25 mg/kg administered intraperitoneally at 1 h; assay type: functional, Artery; settings: route intraperitoneal; summary of the method: as §2
Rattus norvegicus [31] = experiment: Antihypertensive activity in spontaneously hypertensive rats (SHR) measured by percentage fall in arterial pressure (AP) at 25 mg/kg administered intraperitoneally at 24 h; assay type: functional, Artery; settings: route intraperitoneal; summary of the method: as §2
Rattus norvegicus [32] = experiment: Antihypertensive activity in spontaneously hypertensive rats (SHR) measured by percentage fall in arterial pressure (AP) at 25 mg/kg administered intraperitoneally at 3 h; assay type: functional, Artery; settings: route intraperitoneal; summary of the method: as §2
Rattus norvegicus [33] = experiment: Antihypertensive activity in spontaneously hypertensive rats (SHR) measured by percentage fall in arterial pressure (AP) at 5 mg/kg administered intraperitoneally at 3 h; assay type: functional, Artery; settings: route intraperitoneal; summary of the method: as §2
Rattus norvegicus [34] = experiment: Percent fall in systolic blood pressure, directly measured on carotid (iv on the jugular vein) of spontaneously hypertensive rats at 1 mg/kg after 45 minutes; assay type: functional, Artery; summary of the method: as §5

## CCOc1ccc2[nH]c3c(NN)nncc3c2c1.Cl
Rattus norvegicus [1]
  Decrease in AP: 5%
Rattus norvegicus [2]
  Decrease in AP: 59%
Rattus norvegicus [3]
  Decrease in AP: 12%
Rattus norvegicus [4]
  Decrease in AP: 32%
Rattus norvegicus [5]
  Decrease in AP: 15%
Rattus norvegicus [6]
  Decrease in AP: 10%
Rattus norvegicus [7]
  Decrease in AP: 51%
Rattus norvegicus [8]
  Decrease in AP: 16%
Rattus norvegicus [9]
  Decrease in CR: 10%
Rattus norvegicus [10]
  Decrease in CR: -5%
Rattus norvegicus [11]
  Decrease in CR: -10%
Rattus norvegicus [12]
  Decrease in CR: -11%
Rattus norvegicus [13]
  Decrease in AP: 29%
Rattus norvegicus [14]
  Decrease in CR: -7%
Homo sapiens [15]
  inhibition at 10 µM: 100%
Homo sapiens [16]
  inhibition at 10 µM: 100%
Rattus norvegicus [17]
  Decrease in blood pressure: 18%
Rattus norvegicus [18]
  Decrease in blood pressure: 20%
Rattus norvegicus [19]
  Decrease in blood pressure: 32%
Rattus norvegicus [20]
  Decrease in blood pressure: 16%
Rattus norvegicus [21]
  Decrease in blood pressure: 41%
Rattus norvegicus [22]
  Decrease in blood pressure: 32%
Rattus norvegicus [23]
  Decrease in blood pressure: 25%
Rattus norvegicus [24]
  Decrease in CR: 6%
Rattus norvegicus [25]
  Decrease in CR: -11%
Rattus norvegicus [26]
  Decrease in CR: -17%
Rattus norvegicus [27]
  Decrease in CR: -20%
Rattus norvegicus [28]
  Decrease in CR: 11%
Rattus norvegicus [29]
  Decrease in AP: 10%
Rattus norvegicus [30]
  Decrease in AP: 57%
Rattus norvegicus [31]
  Decrease in AP: 34%
Rattus norvegicus [32]
  Decrease in AP: 57%
Rattus norvegicus [33]
  Decrease in AP: 37%
Rattus norvegicus [34]
  Decrease in blood pressure: 36%
